Laboratory results from ChEMBL document CHEMBL4308848, “Molecular Basis for the N-Terminal Bromodomain-and-Extra-Terminal-Family Selectivity of a Dual Kinase-Bromodomain Inhibitor” (J Med Chem, 2018).
Activity calls are given as the source filed them. The calls are words filed in the database; no cut-off is given here.

Columns and labels:
[1] = molecular target: T1, Bromodomain-containing protein 4 (Homo sapiens, UniProt O60885); experiment: Inhibition of BRD4 C-terminal bromodomain 2 (unknown origin) expressed in Escherichia coli Bl21(DE3) by alpha-screen assay
[2] = molecular target: T1, Bromodomain-containing protein 4; experiment: Inhibition of BRD4 N-terminal bromodomain 1 (unknown origin) expressed in Escherichia coli Bl21(DE3) by alpha-screen assay
[3] = molecular target: T2, Bromodomain-containing protein 3 (Homo sapiens, UniProt Q15059); experiment: Inhibition of BRD3 N-terminal bromodomain 1 (unknown origin) expressed in Escherichia coli Bl21(DE3) by alpha-screen assay
T2 sequence (Q15059 whole entry): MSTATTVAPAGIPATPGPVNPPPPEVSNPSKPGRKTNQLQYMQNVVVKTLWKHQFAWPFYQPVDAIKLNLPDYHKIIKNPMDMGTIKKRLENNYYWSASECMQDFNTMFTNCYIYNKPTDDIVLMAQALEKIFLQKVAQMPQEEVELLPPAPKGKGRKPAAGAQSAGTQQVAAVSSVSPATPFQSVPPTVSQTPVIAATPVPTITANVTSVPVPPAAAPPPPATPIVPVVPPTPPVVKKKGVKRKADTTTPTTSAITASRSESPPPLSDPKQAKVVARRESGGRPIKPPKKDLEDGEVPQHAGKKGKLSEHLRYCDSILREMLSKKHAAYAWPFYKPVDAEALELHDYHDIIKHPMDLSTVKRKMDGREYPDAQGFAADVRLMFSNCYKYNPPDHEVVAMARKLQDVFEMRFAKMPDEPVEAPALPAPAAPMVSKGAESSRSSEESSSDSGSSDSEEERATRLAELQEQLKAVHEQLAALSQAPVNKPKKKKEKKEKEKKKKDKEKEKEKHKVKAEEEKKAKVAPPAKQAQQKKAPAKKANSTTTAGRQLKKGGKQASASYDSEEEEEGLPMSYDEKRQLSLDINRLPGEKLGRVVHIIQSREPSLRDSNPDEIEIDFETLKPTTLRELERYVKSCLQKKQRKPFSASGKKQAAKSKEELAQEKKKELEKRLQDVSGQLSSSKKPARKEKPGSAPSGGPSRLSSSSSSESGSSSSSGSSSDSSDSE

[4] = molecular target: T2, Bromodomain-containing protein 3; experiment: Inhibition of BRD3 C-terminal bromodomain 2 (unknown origin) expressed in Escherichia coli Bl21(DE3) by alpha-screen assay
[5] = molecular target: T3, Bromodomain-containing protein 2 (Homo sapiens, UniProt P25440); experiment: Inhibition of BRD2 N-terminal bromodomain 1 (unknown origin) expressed in Escherichia coli Bl21(DE3) by alpha-screen assay
T3 sequence (P25440 whole entry): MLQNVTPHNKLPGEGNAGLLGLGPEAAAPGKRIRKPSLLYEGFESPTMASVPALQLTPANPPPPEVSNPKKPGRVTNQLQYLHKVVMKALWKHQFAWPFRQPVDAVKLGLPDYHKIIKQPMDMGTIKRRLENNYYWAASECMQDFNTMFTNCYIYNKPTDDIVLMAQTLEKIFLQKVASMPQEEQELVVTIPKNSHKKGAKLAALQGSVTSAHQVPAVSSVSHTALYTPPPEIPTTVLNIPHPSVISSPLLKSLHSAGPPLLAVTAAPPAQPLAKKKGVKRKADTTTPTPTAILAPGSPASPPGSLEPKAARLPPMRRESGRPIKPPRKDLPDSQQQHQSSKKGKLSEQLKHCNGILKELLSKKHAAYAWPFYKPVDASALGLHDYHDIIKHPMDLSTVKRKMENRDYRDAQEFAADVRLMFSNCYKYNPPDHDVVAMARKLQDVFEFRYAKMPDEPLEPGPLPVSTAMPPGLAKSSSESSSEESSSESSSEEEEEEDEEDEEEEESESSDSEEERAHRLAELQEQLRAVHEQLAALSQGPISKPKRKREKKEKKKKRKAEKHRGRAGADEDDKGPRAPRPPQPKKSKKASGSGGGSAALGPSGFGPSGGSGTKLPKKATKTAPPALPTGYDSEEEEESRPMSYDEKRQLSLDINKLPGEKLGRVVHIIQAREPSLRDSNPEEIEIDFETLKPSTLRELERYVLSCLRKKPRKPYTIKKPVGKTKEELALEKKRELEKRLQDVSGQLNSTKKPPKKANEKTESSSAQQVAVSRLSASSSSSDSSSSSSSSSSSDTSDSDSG

[6] = molecular target: T3, Bromodomain-containing protein 2; experiment: Inhibition of BRD2 C-terminal bromodomain 2 (unknown origin) expressed in Escherichia coli Bl21(DE3) by alpha-screen assay
[7] = molecular target: T4, Bromodomain testis-specific protein (Homo sapiens, UniProt Q58F21); experiment: Inhibition of BRDT N-terminal bromodomain 1 (unknown origin) expressed in Escherichia coli Bl21(DE3) by alpha-screen assay
[8] = molecular target: T1, Bromodomain-containing protein 4
[9] = molecular target: T4, Bromodomain testis-specific protein
[10] = molecular target: T4, Bromodomain testis-specific protein; remark: listed apart in the source
[11] = molecular target: T1, Bromodomain-containing protein 4; experiment: Displacement of BI-BODIPY from BRD4 C-terminal bromodomain 2 (unknown origin) expressed in Escherichia coli Bl21(DE3) by fluorescence polarization assay
Method in brief: (§1)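 Fluorescence anisotropy in 50 mM HEPES, 100 mM NaCl, 4 mM CHAPS pH 7.4, with 15 nM BI-BODIPY tracer and bromodomain set at 80% tracer bound. […] Percent bound was determined where displacement was incomplete.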

[12] = molecular target: T4, Bromodomain testis-specific protein; experiment: Displacement of BI-BODIPY from BRDT C-terminal bromodomain 2 (unknown origin) expressed in Escherichia coli Bl21(DE3) by fluorescence polarization assay; method in brief: as §1
[13] = molecular target: T1, Bromodomain-containing protein 4; experiment: Binding affinity to BRD4 bromodomain 1 (unknown origin) expressed in Escherichia coli Bl21(DE3) by isothermal-titration calorimetry
[14] = molecular target: T1, Bromodomain-containing protein 4; experiment: Inhibition of BRD4 bromodomain 1 in human MM1S cells assessed as reduction in c-myc levels at 0.1 to 30 uM by Western blot analysis; format: cell-based
Method in brief: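 MM.1S cells in RPMI-1640/10% FBS were seeded at 10^6 per well and exposed for 6 h to 0.1–30 μM compound. Lysates were run on 12.5% SDS-PAGE and blotted for c-Myc, with GAPDH as loading control. Detection by HRP secondary and ECL on X-ray film.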

A549 [15] = experiment: Cytotoxicity against human A549 cells assessed as reduction in cell viability at 0.5 to 50 uM after 8 hrs by Alamar blue assay; format: cell-based; details: a549, 8 h
Method in brief: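 A549-NF-κB-luc cells in DMEM/10% FBS with hygromycin were dosed with serially diluted compound at 0.5% final DMSO. TNF-α (15 ng/mL final) was added 30 min after dosing, and viability was read by Alamar Blue in parallel with the 8 h luciferase read. Three biological × three technical replicates.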

[16] = molecular target: Mitogen-activated protein kinase 14 (Homo sapiens) (UniProt Q16539); experiment: Inhibition of p38alpha in human MM1S cells assessed as reduction in MSK1 phosphorylation at T581 at 0.1 to 30 uM by Western blot analysis; format: cell-based
Chain of Mitogen-activated protein kinase 14 (Homo sapiens) (Q16539 whole entry): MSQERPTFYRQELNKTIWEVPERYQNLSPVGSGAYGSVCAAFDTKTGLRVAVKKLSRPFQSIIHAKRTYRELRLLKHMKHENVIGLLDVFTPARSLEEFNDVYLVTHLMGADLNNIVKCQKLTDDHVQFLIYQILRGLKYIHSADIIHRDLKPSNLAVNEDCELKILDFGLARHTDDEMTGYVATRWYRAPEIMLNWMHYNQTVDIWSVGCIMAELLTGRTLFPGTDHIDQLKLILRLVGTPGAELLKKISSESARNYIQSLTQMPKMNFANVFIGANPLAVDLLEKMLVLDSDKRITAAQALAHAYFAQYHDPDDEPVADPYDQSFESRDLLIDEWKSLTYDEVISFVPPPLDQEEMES

[17] = molecular target: T2, Bromodomain-containing protein 3; experiment: Inhibition of human 6x-His-tagged BRD3 bromodomain 2 expressed in Escherichia coli
[18] = molecular target: T3, Bromodomain-containing protein 2; experiment: Inhibition of human 6x-His-tagged BRD2 bromodomain 2 expressed in Escherichia coli
[19] = molecular target: T1, Bromodomain-containing protein 4; experiment: Inhibition of BRD4 bromodomain 1 in human A549 cells assessed as reduction in TNFalpha-induced NFkappaB transcription at 1 to 25 uM after 8 hrs by bright-glo luciferase reporter gene assay relative to control; format: cell-based
Method in brief: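 A549-NF-κB-luc cells (DMEM, 10% FBS, hygromycin) were dosed with serial compound dilutions at 0.5% final DMSO. TNF-α (15 ng/mL final) was added 30 min after dosing. Bright-Glo luciferase luminescence was read 8 h later. Activity is expressed as percent NF-κB activity, as means ± SEM of three biological experiments, each with three technical replicates.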

[20] = molecular target: Mitogen-activated protein kinase 14 (Homo sapiens) (UniProt Q16539); experiment: Inhibition of p38alpha in human MM1S cells assessed as reduction in MSK1 phosphorylation at T581 up to 10 uM by Western blot analysis; format: cell-based
A549 [21] = experiment: Cytotoxicity against human A549 cells assessed as reduction in cell viability at 10 to 25 uM after 8 hrs by Alamar blue assay; format: cell-based; details: a549, 8 h
Method in brief: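 Viability of A549-NF-κB-luc cells was measured by Alamar Blue colorimetric staining, run in parallel with the luciferase reporter. Cells were dosed with serial compound dilutions at 0.5% final DMSO, TNF-α (15 ng/mL) was added 30 min after dosing, and the read was at 8 h.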

[22] = molecular target: T1, Bromodomain-containing protein 4; details: A549, 10 uM
[23] = molecular target: T1, Bromodomain-containing protein 4; details: A549, 1 uM
[24] = molecular target: T4, Bromodomain testis-specific protein; experiment: Binding affinity to human BRDT bromodomain 1 (unknown origin) expressed in Escherichia coli Bl21(DE3) at 12.5 to 100 uM by protein-observed fluorine NMR method
Method in brief: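 5-Fluorotryptophan-labeled bromodomain expressed in E. coli Bl21(DE3)+pRARE in defined medium with 5-fluoroindole, induced with 1 mM IPTG at 20 °C, Ni-purified. 19F NMR with 40−50 μM protein in 50 mM TRIS, 100 mM NaCl, 5% D2O pH 7.4, 0.05% DMSO, across varying ligand concentrations. Referenced to trifluoroacetate; 0.7 s relaxation delay, 90° flip.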

[25] = molecular target: T4, Bromodomain testis-specific protein; experiment: Inhibition of human BRDT bromodomain 1 expressed in HEK293 cells at 10 uM relative to control; format: cell-based
[26] = molecular target: SWI/SNF-related matrix-associated actin-dependent regulator of chromatin subfamily A member 2 (Homo sapiens) (UniProt P51531); experiment: Inhibition of human SMARCA2 (1377 to 1486 residues) (unknown origin) expressed in bacterial expression system at 10 uM relative to control
Chain of SWI/SNF-related matrix-associated actin-dependent regulator of chromatin subfamily A member 2 (Homo sapiens) (P51531 whole entry, the tested form may be a part): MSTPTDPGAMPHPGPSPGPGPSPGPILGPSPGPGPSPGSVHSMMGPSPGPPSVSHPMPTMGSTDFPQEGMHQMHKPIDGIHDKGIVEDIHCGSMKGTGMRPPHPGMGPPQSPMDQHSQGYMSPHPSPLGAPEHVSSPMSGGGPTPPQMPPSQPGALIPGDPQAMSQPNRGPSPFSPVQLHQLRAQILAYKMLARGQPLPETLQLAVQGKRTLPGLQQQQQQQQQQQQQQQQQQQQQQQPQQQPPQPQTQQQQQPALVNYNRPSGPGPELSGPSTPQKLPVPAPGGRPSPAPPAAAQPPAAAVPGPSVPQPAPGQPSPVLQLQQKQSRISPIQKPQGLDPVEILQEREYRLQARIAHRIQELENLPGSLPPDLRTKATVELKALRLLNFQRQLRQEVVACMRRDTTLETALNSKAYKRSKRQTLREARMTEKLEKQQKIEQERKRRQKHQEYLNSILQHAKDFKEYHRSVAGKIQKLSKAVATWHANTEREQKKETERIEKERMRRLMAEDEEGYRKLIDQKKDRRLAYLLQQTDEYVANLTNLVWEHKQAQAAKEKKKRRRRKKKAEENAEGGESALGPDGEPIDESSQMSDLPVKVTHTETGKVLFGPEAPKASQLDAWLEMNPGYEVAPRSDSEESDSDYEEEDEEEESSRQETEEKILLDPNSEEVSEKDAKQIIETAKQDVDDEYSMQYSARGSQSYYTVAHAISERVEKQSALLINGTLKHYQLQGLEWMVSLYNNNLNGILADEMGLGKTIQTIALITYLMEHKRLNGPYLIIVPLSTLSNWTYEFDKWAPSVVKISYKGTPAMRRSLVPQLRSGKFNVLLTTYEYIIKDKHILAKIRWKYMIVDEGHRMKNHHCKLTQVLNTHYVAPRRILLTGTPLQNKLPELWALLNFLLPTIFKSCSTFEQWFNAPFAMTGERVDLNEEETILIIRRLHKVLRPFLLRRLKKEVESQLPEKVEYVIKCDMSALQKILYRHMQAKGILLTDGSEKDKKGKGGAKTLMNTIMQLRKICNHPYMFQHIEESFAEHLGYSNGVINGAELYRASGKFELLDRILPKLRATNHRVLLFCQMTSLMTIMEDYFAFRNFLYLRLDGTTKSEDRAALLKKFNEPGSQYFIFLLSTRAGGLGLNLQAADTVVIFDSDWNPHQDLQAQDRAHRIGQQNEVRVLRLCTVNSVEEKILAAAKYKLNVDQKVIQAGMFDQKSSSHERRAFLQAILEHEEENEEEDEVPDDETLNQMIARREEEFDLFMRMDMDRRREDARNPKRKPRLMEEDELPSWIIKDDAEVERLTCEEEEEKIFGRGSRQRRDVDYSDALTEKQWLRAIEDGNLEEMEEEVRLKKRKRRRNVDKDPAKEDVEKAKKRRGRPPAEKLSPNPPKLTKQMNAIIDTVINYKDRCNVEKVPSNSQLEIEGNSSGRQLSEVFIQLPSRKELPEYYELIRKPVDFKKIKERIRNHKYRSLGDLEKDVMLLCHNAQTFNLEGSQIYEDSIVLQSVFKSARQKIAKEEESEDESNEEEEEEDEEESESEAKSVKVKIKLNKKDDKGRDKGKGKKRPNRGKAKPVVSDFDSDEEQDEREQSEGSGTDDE

[27] = molecular target: Histone acetyltransferase KAT2B (Homo sapiens) (UniProt Q92831); experiment: Inhibition of human PCAF (715 to 831 residues) expressed in bacterial expression system at 10 uM relative to control
Chain of Histone acetyltransferase KAT2B (Homo sapiens) (Q92831 whole entry, looked up, the tested form may be a part): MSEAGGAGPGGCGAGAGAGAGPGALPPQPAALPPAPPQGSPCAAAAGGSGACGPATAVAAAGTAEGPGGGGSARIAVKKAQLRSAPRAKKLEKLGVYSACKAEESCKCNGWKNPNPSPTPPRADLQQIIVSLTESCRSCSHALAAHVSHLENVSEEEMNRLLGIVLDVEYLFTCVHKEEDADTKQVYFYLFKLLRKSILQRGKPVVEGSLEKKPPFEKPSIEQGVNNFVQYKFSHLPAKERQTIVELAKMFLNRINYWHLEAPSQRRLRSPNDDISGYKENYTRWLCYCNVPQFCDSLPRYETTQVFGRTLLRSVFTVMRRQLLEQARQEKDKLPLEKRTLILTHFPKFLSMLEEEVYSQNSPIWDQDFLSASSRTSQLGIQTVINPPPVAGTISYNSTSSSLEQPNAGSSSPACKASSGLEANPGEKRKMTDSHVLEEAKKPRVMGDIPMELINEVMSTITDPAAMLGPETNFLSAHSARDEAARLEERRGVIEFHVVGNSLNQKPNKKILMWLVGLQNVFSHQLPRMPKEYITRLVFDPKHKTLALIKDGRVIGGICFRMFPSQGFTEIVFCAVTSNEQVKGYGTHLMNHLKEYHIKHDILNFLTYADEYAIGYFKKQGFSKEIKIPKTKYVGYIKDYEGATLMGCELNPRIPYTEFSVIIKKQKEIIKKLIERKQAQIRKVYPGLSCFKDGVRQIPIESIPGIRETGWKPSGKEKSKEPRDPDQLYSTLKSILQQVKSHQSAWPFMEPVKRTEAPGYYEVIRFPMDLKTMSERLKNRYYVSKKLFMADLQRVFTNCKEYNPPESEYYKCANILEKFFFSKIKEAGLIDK

[28] = molecular target: Histone acetyltransferase p300 (Homo sapiens) (UniProt Q09472); experiment: Inhibition of human P300 (1040 to 1161 residues) expressed in bacterial expression system at 10 uM relative to control
[29] = molecular target: SWI/SNF-related matrix-associated actin-dependent regulator of chromatin subfamily A member 4 (Homo sapiens) (UniProt P51532); experiment: Inhibition of human SMARCA4 expressed in HEK293 cells at 10 uM relative to control; format: cell-based

`Cc1cc(C)cc(Nc2nccc(-c3c(C)nnn3C3CCNCC3)n2)c1` gave an IC50 [1] of 0.56 µM, an IC50 [2] of 1.3 µM and an IC50 [3] of 0.77 µM. For the same compound, the IC50 [4] was 2.4 µM, the IC50 [5] was 1.8 µM and the IC50 [6] was 12 µM. It also gave an IC50 [7] of 1.6 µM.
For `Cc1ccc(Nc2nccc(-c3c(-c4ccc(F)cc4)ncn3C3CCNCC3)n2)cc1C`, the IC50 [8] was > 250 µM, the IC50 [9] was 4.7 µM and the IC50 [10] was > 250 µM. For the same compound, the inhibition [11] was “inactive”, the inhibition [12] was “inactive” and the Kd [13] was 1.8 µM. The inhibition [14] was “Active”, the Activity (A549 [15]) was “Non-Toxic” and the inhibition [16] was “Active”.
With `CC(=O)NCCCCn1c2c(c3ccccc31)C(=O)NCC2` the Kd [17] was > 75 µM and the Kd [18] was > 75 µM.
For `C[S+]([O-])c1ccc(-c2nc(-c3ccc(F)cc3)c(-c3ccncc3)[nH]2)cc1` (configuration not stated), the inhibition [19] was “inactive”.
For `CC[C@@H]1C(=O)N(C)c2cnc(Nc3ccc(C(=O)NC4CCN(C)CC4)cc3OC)nc2N1C1CCCC1`, the inhibition [12] was “Active”.
With `Cc1sc2c(c1C)C(c1ccc(Cl)cc1)=N[C@@H](CC(=O)OC(C)(C)C)c1nnc(C)n1-2` the inhibition [20] was “inactive”.
With `NC(=O)c1ccc(N(C(N)=O)c2c(F)cccc2F)nc1-c1ccc(F)cc1F` [VX-702] the Activity (A549 [21]) was “Non-Toxic” and the inhibition [19] was “inactive”.
For `COc1cc(OC)c2c(=O)[nH]c(-c3cc(C)c(OCCO)c(C)c3)nc2c1`, the inhibition [11] was “Active”, the inhibition [22] was 25% and the inhibition [23] was 40%.
`Fc1ccc(-c2ncn(C3CCNCC3)c2-c2ccnc(Oc3cc(F)cc(F)c3)n2)cc1` was tested, and the IC50 [9] was > 250 µM and the IC50 [10] was > 250 µM.
With `Cc1cc(C)cc(Nc2nccc(-c3c(-c4ccc(F)cc4)ncn3C3CCNCC3)n2)c1` the IC50 [9] was 3.5 µM, the IC50 [10] was > 250 µM and the Activity [24] was “Active”. For the same compound, the IC50 [3] was 11.2 µM, the IC50 [4] was > 100 µM and the IC50 [5] was 29 µM. For the same compound, the IC50 [6] was 67 µM, the IC50 [7] was 5.3 µM and the inhibition [12] was “inactive”. For the same compound, the inhibition [25] was 50%, the inhibition [26] was 40 to 50% and the inhibition [27] was 40 to 50%. The inhibition [28] was 40 to 50%, the inhibition [29] was 40 to 50% and the Activity (A549 [15]) was “Non-Toxic”.
`C[S+]([O-])c1ccc(-c2nc(-c3ccncc3)c(-c3ccc(F)cc3)[nH]2)cc1` (configuration not stated) [SB-203580] was tested, and the Activity (A549 [21]) was “Non-Toxic”.
For `Cc1cc(C)cc(Nc2nccc(-c3c(-c4ccc(F)cc4)nnn3C3CCNCC3)n2)c1`, the IC50 [1] was 75 µM, the IC50 [2] was 27 µM and the IC50 [3] was 51 µM. It also gave an IC50 [4] of 110 µM, an IC50 [5] of 43 µM and an IC50 [6] of 30 µM. The IC50 [7] was 36 µM.
Work on `Cc1cc(C)cc(Nc2nccc(-c3c(CO)nnn3C3CCNCC3)n2)c1` yielded an IC50 [1] of 102 µM, an IC50 [3] of 200 µM and an IC50 [4] of 310 µM. The IC50 [5] was > 250 µM, the IC50 [6] was 260 µM and the IC50 [7] was 110 µM.
